Converted amounts (≈) assume the structure as drawn.
Key:
Mus musculus = experiment: Dose normalized AUC (0 to 24 hrs) in mouse at 1 mg/kg, po administered as single dose; format: ADME, organism-based; conditions: in vivo
How it was run: (§1)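 Single oral dose of 1 mg/kg. Vehicle was 20% HPBCD for mouse and 0.4% HPMC for dog and monkey. Plasma AUC over 0–24 h, dose-normalized, reported in μM·h.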

[1] = biological target: T1, Tumour suppressor p53/oncoprotein Mdm2 (Homo sapiens, UniProt Q00987); experiment: Inhibition of human recombinant His-tagged MDM2 (1 to 118 residues) interaction with FAM-tagged p53-based peptide (unknown origin) incubated for 15 mins by fluorescence polarization assay; format: protein assay
T1 sequence (P04637 whole entry, the tested form may be a part): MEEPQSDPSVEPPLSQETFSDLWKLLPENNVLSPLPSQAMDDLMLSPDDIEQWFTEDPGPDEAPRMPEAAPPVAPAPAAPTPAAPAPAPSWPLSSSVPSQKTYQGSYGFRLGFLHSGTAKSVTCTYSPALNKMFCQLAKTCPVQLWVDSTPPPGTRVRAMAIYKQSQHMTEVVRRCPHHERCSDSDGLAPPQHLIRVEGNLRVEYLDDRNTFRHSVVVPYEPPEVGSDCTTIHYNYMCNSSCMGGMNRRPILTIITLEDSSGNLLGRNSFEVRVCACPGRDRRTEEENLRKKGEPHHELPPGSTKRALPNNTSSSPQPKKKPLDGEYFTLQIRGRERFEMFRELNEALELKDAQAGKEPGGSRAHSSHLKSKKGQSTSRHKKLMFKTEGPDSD
T1 sequence (Q00987 whole entry, the tested form may be a part): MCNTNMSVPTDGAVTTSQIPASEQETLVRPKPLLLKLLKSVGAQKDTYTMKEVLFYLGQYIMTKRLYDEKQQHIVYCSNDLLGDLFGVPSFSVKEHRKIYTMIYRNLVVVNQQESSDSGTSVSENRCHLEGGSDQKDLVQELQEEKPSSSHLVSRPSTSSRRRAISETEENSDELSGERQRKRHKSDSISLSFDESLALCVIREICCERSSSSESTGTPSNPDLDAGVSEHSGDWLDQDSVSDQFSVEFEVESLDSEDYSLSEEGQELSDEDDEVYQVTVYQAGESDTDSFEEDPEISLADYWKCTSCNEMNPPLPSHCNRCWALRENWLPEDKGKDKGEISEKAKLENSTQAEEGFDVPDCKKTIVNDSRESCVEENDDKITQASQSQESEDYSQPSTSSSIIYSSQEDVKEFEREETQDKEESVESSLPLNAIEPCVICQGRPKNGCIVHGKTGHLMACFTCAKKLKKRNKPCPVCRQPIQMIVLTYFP

[2] = Permeability from apical to basolateral side in human Caco2 cells; format: ADME, cell-based; conditions: Caco-2, read-out: permeability
[3] = Antiproliferative activity against human SJSA1 cells expressing wild type p53 after 72 hrs by CellTitre-Glo assay; conditions: SJSA-1, 72 h
[4] = Intrinsic clearance in human liver microsomes; format: ADME; conditions: read-out: CLH
SJSA-1 = experiment: Induction of apoptosis in human SJSA1 cells assessed as caspase 3/7 activation; format: functional, cell-based
[5] = biological target: T1, Tumour suppressor p53/oncoprotein Mdm2; experiment: Inhibition of MDM2/p53 interaction in human HCT116 cells assessed as activation of p53 transcription by luciferase reporter gene assay; format: cell-based, HCT-116
How it was run: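 p53 transcriptional activation measured in HCT116 cells with a p53 response element–driven luciferase reporter (P53RE-Luc).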

Canis familiaris = experiment: Dose normalized AUC (0 to 24 hrs) in dog at 1 mg/kg, po administered as single dose; format: ADME, organism-based, Canis lupus familiaris; conditions: in vivo; how it was run: as §1
SK-UT-1 = experiment: Antiproliferative activity against human SK-UT-1 cells harboring mutant p53 after 72 hrs by CellTitre-Glo assay; format: functional, cell-based; conditions: SK-UT-1, 72 h
How it was run: (§2)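 Cancer cell lines of known p53 coding-region status (checked by direct sequencing) were exposed to the compound for 72 h. Viability was read with CellTiter-Glo, and the IC50 was taken from these readings.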

[6] = Antiproliferative activity against human HCT116 cells expressing wild type p53 after 72 hrs by CellTitre-Glo assay; format: functional, cell-based; conditions: HCT-116, 72 h; how it was run: as §2
[7] = Solubility of compound in pH 7.4 phosphate buffer; format: physicochemical
[8] = Antiproliferative activity against p53 null human H1299 cells after 72 hrs by CellTitre-Glo assay; format: functional, cell-based; conditions: NCI-H1299, 72 h; how it was run: as §2
Rhesus monkey = experiment: Dose normalized AUC (0 to 24 hrs) in monkey at 1 mg/kg, po administered as single dose; format: ADME, organism-based, Macaca mulatta; conditions: in vivo; how it was run: as §1
[9] = Oral bioavailability in mouse at 20 mg/kg; format: ADME, organism-based; conditions: in vivo
[10] = AUC in mouse at 20 mg/kg, po or 2 mg/kg, iv; format: ADME, organism-based; conditions: in vivo
A2780 = experiment: Antitumor activity against human A2780 cells xenografted in nude mouse harboring wild type p53 assessed as tumor growth inhibition at 40 mg/kg, ip once weekly for 15 days relative to control; conditions: 360 h, read-out: TGI
A549 = experiment: Antitumor activity against human A549 cells xenografted in nude mouse assessed as tumor growth inhibition at 20 mg/kg, ip once weekly for 30 days relative to control; format: functional; conditions: 720 h, read-out: TGI
How it was run: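 Mice bearing A549 NSCLC xenografts. The test agent was given orally, either daily or intermittently (daily for 3 days, then 4 days off). Paclitaxel was given at 20 mg/kg ip weekly, alone or in combination. Read-out was tumor growth inhibition.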

Row | SMILES | IC50 [1] [nM] | IC50 [3] [nM] | also measured
1 | CCC[C@H]1N(C(=O)c2cnccc2C(F)(F)F)CCC[C@@]1(Oc1csc(C(F)(F)F)c1)C(=O)N1CCN(c2ccccc2OCC(=O)O)CC1 | 2 | 1100 | AUC/dose (Mus musculus): 0.02 µM·h; Papp A→B [2]: 0.7 ×10⁻⁶ cm/s
2 | CCC[C@H]1N(C(=O)c2cnccc2C(F)(F)F)CCC[C@@]1(Oc1csc(C(F)(F)F)c1)C(=O)N1CCN(c2ccccc2OCCCCC(=O)O)CC1 | 7 | 170 | –
3 | CCC[C@H]1N(C(=O)c2cnccc2C(F)(F)F)CCC[C@@]1(Oc1cc(C(F)(F)F)sc1C)C(=O)N1CCN(c2ccccc2OCCO)CC1 | 470 | – | –
4 | CCC[C@@H]1N(C(=O)c2cnccc2C(F)(F)F)CCC[C@]1(Oc1csc(C(F)(F)F)c1)C(=O)N1CCN(c2ccccc2OCC2(CC(=O)O)CC2)CC1 (single isomer, unassigned) | 33 | – | –
5 | COc1ccccc1N1CCN(C(=O)C2(Oc3ccc(C(F)(F)F)cc3)CCCN(C(=O)c3cnccc3C(F)(F)F)C2)CC1 (stereo not given) | – | 5500 | –
6 | CCC[C@H]1N(C(=O)c2cnccc2C(F)(F)F)CCC[C@@]1(Oc1csc(C(F)(F)F)c1)C(=O)N1CCN(c2ccccc2OC(C)(C)C(=O)O)CC1 | 11 | 80 | –
7 | CCC[C@@H]1N(C(=O)c2cnccc2C(F)(F)F)CCC[C@]1(Oc1csc(C(F)(F)F)c1)C(=O)N1CCN(c2ccccc2OCC(=O)NC)CC1 (single isomer, unassigned) | 4 | 110 | AUC/dose (Mus musculus): 2 µM·h; CLint scaled [4]: 13 mL/min/kg; IC50 (SJSA-1): 300 nM; Papp A→B [2]: 18.1 ×10⁻⁶ cm/s; EC50 [5]: 400 nM; AUC/dose (Canis familiaris): 0.2 µM·h; IC50 (SK-UT-1): > 10000 nM; IC50 [6]: 470 nM; solubility [7]: 12 µM (≈ 8.9 µg/mL); IC50 [8]: > 17000 nM; AUC/dose (Rhesus monkey): 0.3 µM·h
8 | CCC[C@H]1N(C(=O)c2cnccc2C(F)(F)F)CCC[C@@]1(Oc1csc(C(F)(F)F)c1)C(=O)N1CCN(c2ccccc2OCC(C)(C)C(=O)O)CC1 | 4 | 260 | –
9 | CCC[C@@H]1N(C(=O)c2cnccc2C(F)(F)F)CCC[C@]1(Oc1csc(C(F)(F)F)c1)C(=O)N1CCN(c2ccccc2OCCC(C)(C)C(=O)O)CC1 (single isomer, unassigned) | 10 | 280 | –
10 | CCC[C@H]1N(C(=O)c2cnccc2C(F)(F)F)CCC[C@@]1(Oc1csc(C(F)(F)F)c1)C(=O)N1CCN(c2ccccc2OCC(C)(C)O)CC1 | 23 | 600 | –
11 | CCC[C@@H]1N(C(=O)c2cnccc2C(F)(F)F)CCC[C@]1(Oc1cc(C(F)(F)F)n(C)n1)C(=O)N1CCN(c2ccccc2OCCO)CC1 (racemic) | 6300 | – | –
12 | CCC[C@@H]1N(C(=O)c2cnccc2C(F)(F)F)CCC[C@]1(Oc1ccc(C(F)(F)F)cc1)C(=O)N1CCN(c2ccccc2OCCO)CC1 (single isomer, unassigned) | 40 | 460 | AUC/dose (Mus musculus): 1.2 µM·h; CLint scaled [4]: 23 mL/min/kg; Papp A→B [2]: 9.9 ×10⁻⁶ cm/s; bioavailability [9]: 92%; AUC [10]: 8.7 µM·h
13 | C=CC[C@H]1N(C(=O)c2cnccc2C(F)(F)F)CCC[C@@]1(Oc1cc(C2CC2)cs1)C(=O)N1CCN(c2ccccc2OCCCC(=O)O)CC1 | 3500 | – | –
14 | CC(=O)O[C@@]12CO[C@@H]1C[C@H](O)[C@@]1(C)C(=O)[C@H](O)C3=C(C)[C@@H](OC(=O)[C@H](O)[C@@H](NC(=O)OC(C)(C)C)c4ccccc4)C[C@@](O)([C@@H](OC(=O)c4ccccc4)[C@H]21)C3(C)C [DOCETAXEL ANHYDROUS] | – | – | inhibition in vivo at 40 mg/kg (A2780): 53%
15 | CCC[C@@H]1N(C(=O)c2cnccc2C(F)(F)F)CCC[C@]1(Oc1csc(C(F)(F)C(F)(F)F)c1)C(=O)N1CCN(c2ccccc2OCCO)CC1 (single isomer, unassigned) | 25 | 1100 | –
16 | CCC[C@H]1N(C(=O)c2cnccc2C(F)(F)F)CCC[C@@]1(Oc1csc(C(F)(F)F)c1Cl)C(=O)N1CCN(c2ccccc2OCCO)CC1 | 130 | – | –
17 | CCC[C@H]1N(C(=O)c2cnccc2C(F)(F)F)CCC[C@@]1(Oc1cccs1)C(=O)N1CCN(c2ccccc2OCCO)CC1 (racemic) | 2900 | – | –
18 | COc1ccc(C2=N[C@@H](c3ccc(Cl)cc3)[C@@H](c3ccc(Cl)cc3)N2C(=O)N2CCNC(=O)C2)c(OC(C)C)c1 [NUTLIN-3] | – | 1900 | –
19 | CC(=O)O[C@H]1C(=O)[C@@]2(C)[C@H]([C@H](OC(=O)c3ccccc3)[C@]3(O)C[C@H](OC(=O)[C@H](O)[C@@H](NC(=O)c4ccccc4)c4ccccc4)C(C)=C1C3(C)C)[C@]1(OC(C)=O)CO[C@@H]1C[C@@H]2O [PACLITAXEL] | – | – | inhibition in vivo at 20 mg/kg (A549): 54%
20 | CCC[C@H]1N(C(=O)c2cnccc2C(F)(F)F)CCC[C@@]1(Oc1cc(I)cs1)C(=O)N1CCN(c2ccccc2OCCO)CC1 (racemic) | 90 | – | –
21 | CCC[C@H]1N(C(=O)c2cnccc2C(F)(F)F)CCC[C@@]1(Oc1csc(C(F)(F)F)c1)C(=O)N1CCN(c2ccccc2OC(C)(C)CO)CC1 | 25 | 1100 | –
22 | CCC[C@H]1N(C(=O)c2cnccc2C(F)(F)F)CCC[C@@]1(Oc1csc(C(F)(F)F)c1C)C(=O)N1CCN(c2ccccc2OCCO)CC1 | 58 | – | –
23 | CCC[C@@H]1N(C(=O)c2cnccc2C(F)(F)F)CCC[C@]1(Oc1csc(C(F)(F)F)c1)C(=O)N1CCN(c2ccccc2OCCO)CC1 (single isomer, unassigned) | 15 | 180 | AUC/dose (Mus musculus): 2 µM·h; CLint scaled [4]: 14 mL/min/kg; IC50 (SJSA-1): 300 nM; EC50 [5]: 400 nM; AUC/dose (Canis familiaris): 0.2 µM·h; IC50 (SK-UT-1): > 17000 nM; IC50 [6]: 390 nM; solubility [7]: 10 µM (≈ 7.15 µg/mL); IC50 [8]: > 17000 nM; AUC/dose (Rhesus monkey): 0.3 µM·h
24 | COCCOc1ccccc1N1CCN(C(=O)[C@]2(Oc3ccc(C(F)(F)F)cc3)CCCN(C(=O)c3cnccc3C(F)(F)F)[C@@H]2CCO)CC1 | – | 530 | –
25 | CCC[C@@H]1N(C(=O)c2cnccc2C(F)(F)F)CCC[C@]1(Oc1cc(C(F)(F)F)cs1)C(=O)N1CCN(c2ccccc2OCCO)CC1 (racemic) | 170 | – | –
26 | CCC[C@@H]1N(C(=O)c2cnccc2C(F)(F)F)CCC[C@]1(Oc1nc(C(F)(F)F)cs1)C(=O)N1CCN(c2ccccc2OCCO)CC1 (racemic) | 1100 | – | –

Reference: ChEMBL document CHEMBL3804796, “Discovery of Novel 3,3-Disubstituted Piperidines as Orally Bioavailable, Potent, and Efficacious HDM2-p53 Inhibitors” (ACS Med Chem Lett, 2016)
